T cruzi growth-1 = T. cruzi intracellular proliferation inhibitors, primary screen, cell-based, beta-gal Tulahuen parasites, NIH3T3 host, luminescence. T. cruzi beta-gal in NIH3T3, GalScreen luminescence, 90 h. inhibition, % at 8.34 µM. actives 5.9% (n = 77,000);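 active = mean inhibition above about 93%, with at least 55% of replicates each passing it, limit read from the data, passing the limit was not always enough; inconclusive = only one of those two conditions holds; inactive = neither condition holds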
KDM4C inh = inhibitors of GASC-1 (KDM4C) histone demethylase, primary screen, biochemical, single concentration HTS. inhibition, % at 12.5 µM. actives 0.15% (n = 96,000). AID 720574, 2013. GST-KDM4C 2-372, H3K9me3 peptide, LANCE TR-FRET. Lysine-specific demethylase 4C (Homo sapiens), Q9H3R0;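 active = mean replicate inhibition above about 25%, with at least 55% of replicates also reaching it, limit read from the data, passing the limit was not always enough; inconclusive = only one of those two conditions met; inactive = neither condition met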
Target sequence (Q9H3R0 2-372 limits assumed): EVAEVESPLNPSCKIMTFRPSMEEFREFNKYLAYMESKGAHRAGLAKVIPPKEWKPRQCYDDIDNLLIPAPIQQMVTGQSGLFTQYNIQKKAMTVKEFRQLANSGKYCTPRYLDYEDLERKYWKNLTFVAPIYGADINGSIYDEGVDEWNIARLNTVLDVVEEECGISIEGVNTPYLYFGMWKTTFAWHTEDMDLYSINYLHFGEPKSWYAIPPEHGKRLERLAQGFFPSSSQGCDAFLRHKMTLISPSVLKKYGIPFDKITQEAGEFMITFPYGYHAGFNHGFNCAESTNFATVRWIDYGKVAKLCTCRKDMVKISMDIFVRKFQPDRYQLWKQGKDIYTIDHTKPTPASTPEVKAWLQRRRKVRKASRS
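Compound: one test concentration per compound; Material: GST-GASC-1 enzyme fragment 2-372; Amount: GASC-1 enzyme at 10 nM final in reaction; Also added: H3K9me3 peptide substrate, Fe(II), 2-oxoglutarate; Technique: LANCE TR-FRET; Times: 30 min demethylation and 1 h detection at room temperature.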
IDH1 R132H inh = inhibitors of IDH1 R132H reductase, primary screen, biochemical, plate reader, single point; AID 624101, 2012; inhibition, % at 10 µM; diaphorase/resazurin fluorescence, 60 min; actives 0.18% (n = 70,000); Isocitrate dehydrogenase [NADP] cytoplasmic (Homo sapiens), O75874; in the data active = inhibition above about 34%; inconclusive = no clear call, values can overlap the other calls; inactive = below about 11%;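 note: 0% = DMSO and 100% = no enzyme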
Target sequence (O75874 whole entry R132H): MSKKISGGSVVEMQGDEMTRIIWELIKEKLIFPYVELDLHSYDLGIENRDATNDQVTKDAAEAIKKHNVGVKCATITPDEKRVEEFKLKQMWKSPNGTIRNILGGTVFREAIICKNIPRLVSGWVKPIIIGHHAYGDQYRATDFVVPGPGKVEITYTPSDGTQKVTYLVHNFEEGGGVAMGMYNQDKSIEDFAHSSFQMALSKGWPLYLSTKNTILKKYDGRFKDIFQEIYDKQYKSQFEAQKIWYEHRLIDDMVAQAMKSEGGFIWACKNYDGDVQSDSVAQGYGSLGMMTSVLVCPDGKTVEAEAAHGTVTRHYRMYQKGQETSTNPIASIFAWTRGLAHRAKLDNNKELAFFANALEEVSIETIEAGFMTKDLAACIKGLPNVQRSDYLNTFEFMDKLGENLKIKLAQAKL
T cruzi growth-2 = T. cruzi intracellular proliferation inhibitors, confirmation, cell-based, NIH3T3 host, beta-gal parasite, luminescence, cherry-pick; shares compounds with T cruzi growth-1; T. cruzi beta-gal in NIH3T3, GalScreen luminescence, 90 h; inhibition, % at 8.35 µM; actives 72% (n = 5,600);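 active = mean replicate inhibition above about 95% and at least 55% of replicates individually reaching it, limit read from the data; inconclusive = only one of the two criteria is met; inactive = neither criterion is met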
T cruzi growth-3 = inhibitors of intracellular T. cruzi replication, confirmation, NIH3T3 host cells, beta-gal parasites, cherry-pick, set 2 | shares compounds with T cruzi growth-1 | T. cruzi beta-gal in NIH3T3, GalScreen luminescence, 90 h | inhibition, % at 2.09 µM | actives 21% (n = 5,600);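 active = mean inhibition above about 95%, with at least 55% of replicates also reaching it, limit read from the data; inconclusive = meets just one of the two conditions; inactive = meets neither condition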;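 note: plate controls were neutral control median for no effect and positive control median for full effect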
3T3 cytotox = cytotoxicity in mouse NIH/3T3 fibroblasts, confirmation, cytotoxicity control for T. cruzi proliferation inhibitor project, cell-based, cherry-pick, single point; AID 651742, 2012; NIH/3T3 viability, CellTiter-Glo ATP luminescence, 90 h; cytotoxicity (signal decrease), % at 8.35 µM; actives 14% (n = 5,600); shares compounds with T cruzi growth-1;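 active = mean signal decrease across replicates above about 35% based on untreated-well scatter, with enough replicates individually passing, limit read from the data; inconclusive = no rule stated though some were filed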;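 note: 0% = median of neutral control wells and 100% = median of positive control wells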
NIH3T3 tox 2 = NIH/3T3 fibroblast cytotoxicity, confirmation, cytotoxicity control, cell-based, cherry-pick, single point, set 2; shares compounds with T cruzi growth-1; NIH/3T3 viability, CellTiter-Glo ATP luminescence, 90 h; inhibition, % at 24.9 µM; actives 56% (n = 5,600);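 active = mean loss of cell viability signal at or above a set limit, and enough replicates individually reaching it; inconclusive = meets only the mean limit or only the replicate share; inactive = meets neither condition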;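 note: 0% = median of neutral control wells and 100% = median of positive control wells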
Active calls of the source: *; ? = inconclusive; · = no result given. Many of the other results were omitted from the sample, so hits are more common in it than they were.

SMILES | T cruzi growth-1 | KDM4C inh | IDH1 R132H inh | T cruzi growth-2 | T cruzi growth-3 | 3T3 cytotox | NIH3T3 tox 2
O=C(Nc1ccccc1F)N1CCCCN2[C@H](CO)[C@@H](c3ccc(C4=CCCC4)cc3)[C@@H]2C1 | 78.8 | 1.5 | · | · | · | · | ·
CC(C)N(Cc1nc(-c2ccccc2)no1)S(=O)(=O)c1ccc(Br)cc1 | · | · | 0.0 | · | · | · | ·
CN1c2ccc(C3=CCCCC3)cc2[C@H]2[C@H](CCN2C(=O)C2CCC2)[C@@H]1CO | · | 6.7 | · | · | · | · | ·
C[C@@H]1CCCCO[C@H](CN(C)C(=O)C2CCCCC2)[C@@H](C)CN([C@H](C)CO)C(=O)c2cc(NC(=O)Nc3ccc(C(F)(F)F)cc3)ccc2O1 | 120.4* | 1.6 | 0.8 | 105.3* | 86.9 | 9.6 | ?
C[C@H](CO)N1C[C@H](C)[C@@H](CN(C)S(=O)(=O)c2ccc(F)cc2)Oc2cc(C3=CCCCC3)ccc2S1(=O)=O | 114.0* | -0.7 | · | 101.8* | 98.9* | 37.9* | 64.3*
Cc1ccc2c(C(=O)Nc3sc4c(c3C(N)=O)CCCCC4)cc(-c3ccccn3)nc2c1C | · | · | 0.1 | · | · | · | ·
COc1ccccc1CNC(=O)C[C@H]1CC[C@H]2[C@@H](COC[C@H](O)CN2Cc2cccc(-c3ccncc3)c2)O1 | 120.1* | -3.4 | · | 97.5* | 79.0 | 3.1 | 24.3
Cc1cc(C)c(S(=O)(=O)N(C)CC(=O)Nc2ccccc2F)c(C)c1 | · | · | -0.4 | · | · | · | ·
COc1ccc(-c2nnc(SCC(=O)Nc3cccc(F)c3)n2C)cc1 | · | · | -0.1 | · | · | · | ·
CCC(Sc1nnc(-c2ccc([N+](=O)[O-])cc2)n1C)C(=O)Nc1ccc(Cl)cc1 (centres undefined) | · | · | 0.4 | · | · | · | ·
CC(C)NC(=O)N1CCCCN2[C@@H](CO)[C@H](c3ccc(C#Cc4ccccc4)cc3)[C@@H]2C1 | 105.6* | -0.9 | · | 107.9* | 78.2 | 27.2 | 104.8*
Cc1ccc(NC(=O)CN(C)S(=O)(=O)c2ccccc2)c(C)c1 | · | · | 0.2 | · | · | · | ·
C[C@@H]1CCCCO[C@@H](CN(C)S(=O)(=O)c2ccccc2)[C@H](C)CN([C@@H](C)CO)C(=O)c2cc(NS(=O)(=O)c3ccc(Cl)cc3)ccc2O1 | 115.9* | -1.4 | · | 100.9* | 77.7 | -5.6 | -5.5
COc1ccc(-c2cc(C(F)F)n3ncc(C(=O)Nc4cccc(NC(C)=O)c4)c3n2)cc1 | · | · | 0.0 | · | · | · | ·
COc1cccc(C#Cc2ccc([C@@H]3[C@@H](C#N)N(C(=O)C4CCC4)[C@@H]3CO)cc2)c1 | 102.0* | 1.2 | · | 108.6* | 60.9 | 23.4 | 10.1
CN1c2ccc(-c3ccc(C#N)cc3)cc2[C@@H]2[C@@H](CCN2C(=O)Nc2ccccc2F)[C@@H]1CO | 83.7 | -6.9 | · | · | · | · | ·
O=C(CN1C(=O)c2ccccc2S1(=O)=O)Nc1ccccc1Cl | · | · | -0.4 | · | · | · | ·
Cn1cnc(S(=O)(=O)N2CCCCN3[C@H](CO)[C@@H](c4ccc(-c5ccccc5)cc4)[C@@H]3C2)c1 | 99.6* | -1.1 | · | 65.2 | -2.4 | 11.3 | 27.6*
C[C@@H]1CN([C@@H](C)CO)C(=O)c2cccc(NC(=O)Nc3ccc4c(c3)OCO4)c2O[C@H]1CN(C)Cc1ccc(C(=O)Nc2ccccc2N)cc1 | 114.6* | 1.9 | · | 109.7* | ? | 16.5 | 29.9*
CC(C)(C)c1cc(-c2csc(-c3ccno3)n2)cc(C(C)(C)C)c1O | · | · | 0.1 | · | · | · | ·
COc1ccc(S(=O)(=O)N(C)C[C@@H]2Oc3cc(C#CC4CCCCC4)ccc3S(=O)(=O)N([C@@H](C)CO)C[C@H]2C)cc1 | 24.3 | 1.0 | · | · | · | · | ·
CC(C)NC(=O)Nc1ccc2c(c1)C(=O)N([C@H](C)CO)C[C@@H](C)[C@@H](CN(C)Cc1ccccc1)OCCCC[C@@H](C)O2 | 35.6 | 4.7 | 2.8 | · | · | · | ·
C[C@@H]1CCCCO[C@@H](CN(C)C(=O)Nc2ccc(F)cc2)[C@@H](C)CN([C@@H](C)CO)C(=O)c2cc(NC(=O)Nc3ccccc3)ccc2O1 | 79.4 | 0.4 | 2.8 | · | · | · | ·
Cc1cccc(-c2ccc([C@H]3[C@@H](CO)N4CCCCN(C(=O)c5cccnc5)C[C@H]34)cc2)c1 | 113.7* | -0.9 | · | 96.4* | 74.6 | 10.2 | ?
COc1cccc2cc(C(=O)C3C(=O)C(=O)N(CCCN(C)C)C3c3ccccc3F)oc12 (centres undefined) | · | · | -0.3 | · | · | · | ·
SMILES | T cruzi growth-1 | KDM4C inh | IDH1 R132H inh | T cruzi growth-2 | T cruzi growth-3 | 3T3 cytotox | NIH3T3 tox 2
C[C@@H]1CN([C@@H](C)CO)S(=O)(=O)c2ccc(/C=C/c3ccccc3)cc2O[C@H]1CN(C)C(=O)Nc1ccc(F)cc1 | 131.5* | 0.3 | -0.2 | 98.5* | 96.0* | 38.7* | 60.9*
CCOc1ccc(N2C(=O)/C(=C/c3ccc(F)cc3)N=C2SC(CC)C(=O)N2CCOCC2)cc1 (centres undefined) | · | · | -0.4 | · | · | · | ·
N#Cc1ccc(-c2ccc3c(c2)[C@@H]2[C@@H](CCN2C(=O)c2ccccc2F)[C@@H](CO)N3)cc1 | 102.4* | 0.7 | · | 102.7* | 81.8 | 21.4 | 49.5*
C[C@H]1CN([C@@H](C)CO)C(=O)c2cc(NS(=O)(=O)c3ccc(Cl)cc3)ccc2O[C@@H]1CN(C)Cc1ccc(C(F)(F)F)cc1 | ? | -1.4 | 2.7 | 111.2* | 70.3 | 23.0 | 102.8*
COc1ccc(S(=O)(=O)N(C)C[C@H]2Oc3cc(C#CC4CCCCC4)ccc3S(=O)(=O)N([C@@H](C)CO)C[C@@H]2C)cc1 | 56.8 | -0.2 | · | · | · | · | ·
COc1ccc(OC)c(NC(=O)COc2ccc3c4c(c(=O)oc3c2)CCC4)c1 | · | · | -0.2 | · | · | · | ·
CC(C)NC(=O)Nc1ccc2c(c1)C(=O)N([C@@H](C)CO)C[C@@H](C)[C@@H](CN(C)Cc1ccc3c(c1)OCO3)OCCCC[C@@H](C)O2 | 77.0 | 13.5 | 1.4 | · | · | · | ·
CC(C)C#Cc1ccc([C@@H]2[C@@H](CO)N3CCCCN(C(=O)NC(C)C)C[C@H]23)cc1 | 91.6 | -0.2 | · | · | · | · | ·
Cc1ccc(S(=O)(=O)N(C)C[C@H]2Oc3cc(Br)ccc3S(=O)(=O)N([C@H](C)CO)C[C@H]2C)cc1 | 66.7 | 0.6 | -0.5 | · | · | · | ·
C/C=C/c1ccc([C@@H]2[C@@H](CO)N3CCCCN(C(=O)Nc4ccccc4F)C[C@H]23)cc1 | 39.0 | -0.9 | · | · | · | · | ·
Cc1noc(C)c1S(=O)(=O)Nc1ccc2c(c1)CC(=O)N([C@H](C)CO)C[C@@H](C)[C@@H](CN(C)Cc1ccc(Oc3ccccc3)cc1)O2 | 65.8 | -0.2 | 4.1 | · | · | · | ·
C[C@H](CO)N1C[C@H](C)[C@H](CN(C)Cc2cncnc2)Oc2cc(C3=CCCC3)ccc2S1(=O)=O | 17.9 | 4.0 | · | · | · | · | ·
CCN1C(=O)C(O)(CC(=O)c2ccco2)c2cc(Br)ccc21 (centres undefined) | · | · | -0.1 | · | · | · | ·

Screening results deposited in PubChem by Broad Institute.
